Results on 9 compounds are retold here after ChEMBL document CHEMBL2375257, “Synthesis of C- and O-prenylated tetrahydroxystilbenes and O-prenylated cinnamates and their action towards cancer cells” (Eur J Med Chem, 2013).

The test system of this assay is K562. Kind of assay: Cytotoxicity against human K562 cells assessed as growth inhibition after 72 hrs by MTT assay. Format: functional, cell-based. To be noted: for pIC50: K562, 72 h. Put shortly: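 K562 leukaemia cells exposed to compounds for 72 h at 37 °C in a humidified 5% CO2 incubator, with MTT read-out. IC50 is the concentration inhibiting cell growth by 50%, estimated from two concentrations per compound. Values are the mean of two independent assays, each run in duplicate; coefficients of variation <10%.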

pIC50: −log10 of the molar value.

As for `COc1cc(/C=C/c2cc(O)cc(OCC=C(C)C)c2)ccc1O`, the “growth inhibition (GI)” value was “Dose-dependent effect” and the pIC50 (commonly the negative decadic logarithm of the IC50, by convention in mol/L) is 4.68.
The like results for `COC(=O)/C=C/c1ccc(OC/C=C(\C)C=O)cc1` were, in that order, “Dose-dependent effect” and 4.24.
With `COC(=O)/C=C/c1ccc(OC/C=C(\C)CO)cc1`, the “growth inhibition (GI)” value is “Dose-dependent effect” and the pIC50 is 4.15.
With `COc1cc(/C=C/c2cc(O)cc(OC)c2CC=C(C)C)ccc1O`, the “growth inhibition (GI)” value was “Dose-dependent effect” and the pIC50 was 7.00.
Regarding `COC(=O)/C=C/c1ccc(OCC=C(C)C)cc1`, the “growth inhibition (GI)” value is “Dose-dependent effect” and the pIC50 is 4.01.
For the compound `COc1ccc(/C=C/c2cc(O)cc(OCC=C(C)C)c2)cc1O`, the “growth inhibition (GI)” value was “Dose-dependent effect” and the pIC50 was 4.33.
In the case of `COc1cc(CCc2cc(O)cc(OCC=C(C)C)c2)ccc1O`, the “growth inhibition (GI)” value is “Dose-dependent effect” and the pIC50 was 4.20.
In the same order, the values of `COc1cc(CCc2cc(O)cc(OC)c2CC=C(C)C)ccc1O` are “Dose-dependent effect” and 5.00.
The like results for `COc1ccc(CCc2cc(O)cc(OCC=C(C)C)c2)cc1O` were, in that order, “Dose-dependent effect” and 4.50.
